# Measurements reported in article PMC10926215 (The Journal of Biological Chemistry, 2024).
# Square brackets hold non-standard residues; d marks the D form. Peptide text beside a SMILES is read from it. pS = N[C@@H](COP(=O)(O)O)C(=O)O
# Experiments:
# [1] = test system: PDE8A–14-3-3ζ interaction; assay: Co-immunoprecipitation of PDE8A with HA-14-3-3ζ in treated HEK293T cells; format: cell-based, human; details: for change of PDE8A–14-3-3ζ interaction, PKC activator/inhibitor: 1 μM, Fig. 3B
# [2] = test system: PDE8A; details: background statement; ref not stated; cited from earlier work
# [3] = molecular target: T1, 14-3-3ζ protein (Homo sapiens, UniProt P63104); assay: 31P NMR titration of KA14P with 14-3-3ζ protein; format: binding
# T1 sequence (P63104 1-245): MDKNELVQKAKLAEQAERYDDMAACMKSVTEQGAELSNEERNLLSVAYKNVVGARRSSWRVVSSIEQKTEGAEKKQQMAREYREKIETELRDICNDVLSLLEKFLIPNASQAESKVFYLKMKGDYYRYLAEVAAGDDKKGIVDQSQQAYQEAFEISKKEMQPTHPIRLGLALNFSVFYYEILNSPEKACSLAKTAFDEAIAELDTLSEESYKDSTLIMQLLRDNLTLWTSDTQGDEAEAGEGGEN
# Procedure, shortened: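 Human 14-3-3ζ expressed from pQE30 in E. coli M15 (0.5 mM IPTG, 3 h, 37 °C), Ni-NTA purified, and stored in 10 mM phosphate pH 6.1 with 50 mM NaCl. Peptide held at 500 μM. Spectra taken with 512 scans, 16 dummy scans and a 10 s recycle delay. A 20 Hz exponential line broadening was applied before Fourier transformation.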
# [4] = test system: D726A PDE8A mutant (DN-PDE8A); details: cited from earlier work
# [5] = test system: DN-PDE8A (D726A)–14-3-3ζ interaction; assay: Co-immunoprecipitation of DN-PDE8A with HA-14-3-3ζ in treated HEK293T cells; format: cell-based, human; details: forskolin 100 μM, 15 min; Fig. 3D
# [6] = molecular target: 14-3-3ζ (UniProt P63104); assay: co-IP, anti-HA IP, Myc/FLAG blot; details: reference: wild type PDE8A; sites S359
# [7] = molecular target: KA14P (phosphorylated PDE8A peptide) (human); assay: NMR titration
compound,measurement,setting,value
CN(C)CCCn1cc(C2=C(c3c[nH]c4ccccc34)C(=O)NC2=O)c2ccccc21 [GX109203X],"change of PDE8A–14-3-3ζ interaction, PKC activator/inhibitor",[1]; 15 min,no change of interaction
O=S(=O)(NCCNC/C=C/c1ccc(Br)cc1)c1cccc2cnccc12 [H89],"association of PDE8A and 14-3-3ζ, PKA inhibitor","[1]; 100 μM, 15 min pretreatment, then forskolin 100 μM, 15 min, anti-HA IP, Fig. 3A",association decreased
"CC(C)Cn1c(=O)n(C)c(=O)c2[nH]cnc21 [IBMX, 3-isobutyl-1-methylxanthine]",sensitivity of PDE8A to inhibitor,[2],insensitive
CC(C)C[C@H](NC(=O)[C@H](COP(=O)(O)O)NC(=O)CNC(=O)[C@H](CCCCN)NC(=O)[C@H](CCCNC(=N)N)NC(=O)[C@H](CCCNC(=N)N)NC(=O)[C@H](CC(=O)O)NC(=O)[C@@H](N)CCCCN)C(=O)N[C@@H](CC(=O)O)C(=O)N[C@H](C(=O)N[C@@H](CCCCN)C(=O)N[C@@H](C)C(=O)N[C@H](C(=O)N[C@@H](C)C(=O)O)C(C)C)C(C)C [KA14P] (H-KDRRKG[pS]LDVKAVA-OH),Kd,[3],11.3 ± 0.18 µM
"CCCCCCCCCCCCCC(=O)O[C@@H]1[C@@H](C)[C@@]2(O)[C@@H](C=C(CO)C[C@]3(O)C(=O)C(C)=C[C@@H]23)[C@@H]2C(C)(C)[C@]12OC(C)=O [PMA, phorbol 12-myristate 13-acetate]","change of PDE8A–14-3-3ζ interaction, PKC activator/inhibitor",[1]; 15 min,no change of interaction
C=C[C@@]1(C)CC(=O)[C@]2(O)[C@@]3(C)[C@@H](O)CCC(C)(C)[C@@H]3[C@H](O)[C@H](OC(C)=O)[C@@]2(C)O1 [forskolin],"association of PDE8A and 14-3-3ζ, PKA activator","[1]; 100 μM, 15 min, serum-free, anti-HA IP, at least three repeats, Fig. 3A",increased association
same,phosphorylation of DN-PDE8A by PKA following treatment,[4],rapidly phosphorylated
same,interaction of DN-PDE8A with 14-3-3ζ,[5],increased further
COc1ccc(Cl)c(Nc2nc3ccccc3nc2NS(=O)(=O)c2cccc(NC(=O)C(C)(C)N)c2)c1 [pilaralisib],"PDE8A–14-3-3ζ interaction, inhibitor of PI3K","[1]; 100 μM, 30 min, Fig. 3C",remained unchanged
PDE8A (phosphodiesterase 8A) (from UniProt O60658) S359A,binding against the reference,[6],lost
insulin: human insulin; activator of PI3K,"PDE8A–14-3-3ζ interaction, activator of PI3K","[1]; 200 μM, 30 min, Fig. 3C",remained unchanged
purified recombinant 14-3-3ζ (from UniProt P63104 1-245) (natural protein),Kd,[7],11.3 µM
